{
  "source": "ChEMBL document CHEMBL1629485",
  "about": "“Lead identification of conformationally restricted β-lactam type combretastatin analogues: synthesis, antiproliferative activity and tubulin targeting effects” (Eur J Med Chem, 2010)",
  "key": {"MDA-MB-231 [1]": {"tested_on": "MDA-MB-231", "experiment": "Cell cycle arrest in estrogen receptor deficient human MDA-MB-231 cells assessed as accumulation at S phase at 10 uM after 48 hrs using propidium iodide staining by flow cytometry relative to control", "type": "functional", "in_short": "(§1)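 MDA-MB-231 cells in DMEM with 10% FBS and 2 mM L-glutamine, seeded at 18 × 10⁴ cells/mL. Exposed to test agent at the stated final concentration, or to 1% (v/v) ethanol vehicle, for 24, 48 or 72 h. Harvested by scraping and centrifugation, then RNase A treatment and propidium iodide DNA staining for at least 30 min at 37 °C. 10,000 cells per sample read at 488 nm by flow cytometry; mean ± SD of three experiments.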"}, "MDA-MB-231 [2]": {"tested_on": "MDA-MB-231", "experiment": "Cell cycle arrest in estrogen receptor deficient human MDA-MB-231 cells assessed as accumulation at sub-G1 phase at 100 nM after 24 hrs using propidium iodide staining by flow cytometry relative to control", "type": "functional", "in_short": "as §1"}},
  "data": [
    {"smiles": "COc1ccc(C2CC(=O)N2c2cc(OC)c(OC)c(OC)c2)cc1O", "note": "(configuration not stated)", "values": [
      {"measurement": "Activity", "setting": "MDA-MB-231 [1]", "result": 4.47, "unit": "%"},
      {"measurement": "Activity", "setting": "MDA-MB-231 [2]", "result": 4.88, "unit": "%"}
    ]}
  ]
}
